TNAP act hi DEA – TNAP (human) activation, high acceptor | 200,000 tested, under 10 active | P05186 | activation factor at 20 µM | purified TNAP, CDP-star luminescence, 1 M DEA, 30 min; active compounds read high; 0 = EDTA background, 1 = DMSO-only activity;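 active = activation factor at least 2 at 20 µM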
Target sequence (P05186 whole entry, looked up): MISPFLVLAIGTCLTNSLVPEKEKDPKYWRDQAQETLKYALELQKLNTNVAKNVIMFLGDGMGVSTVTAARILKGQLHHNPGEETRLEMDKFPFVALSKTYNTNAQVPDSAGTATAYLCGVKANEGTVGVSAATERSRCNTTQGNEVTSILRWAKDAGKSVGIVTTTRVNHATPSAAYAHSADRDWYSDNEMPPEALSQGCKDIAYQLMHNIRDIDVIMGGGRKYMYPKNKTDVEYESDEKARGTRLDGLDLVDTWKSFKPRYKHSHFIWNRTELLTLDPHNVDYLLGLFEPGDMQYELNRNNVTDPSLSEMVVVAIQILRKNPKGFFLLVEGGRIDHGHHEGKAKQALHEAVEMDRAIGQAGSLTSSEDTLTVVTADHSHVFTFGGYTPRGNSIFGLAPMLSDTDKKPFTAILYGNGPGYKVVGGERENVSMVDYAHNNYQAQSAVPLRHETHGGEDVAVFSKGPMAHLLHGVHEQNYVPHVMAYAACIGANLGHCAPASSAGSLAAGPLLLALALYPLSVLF
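system = human TNAP | amount = enzyme diluted 1/800 final | reagent = 100 µM CDP-star substrate | signal = luminescent substrate turnover signal | dosing = one dose, 20 µM | benchmarks = EDTA negative control, DMSO positive control | measure = activation factor | timing = 30 min reaction, room temperature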
HCT116 PTEN-null – growth suppressors of cells with PTEN tumor suppressor deletion | HCT116 PTEN-null viability, CellTiter-Glo, 60 h; active compounds read low | viability, % at 10 µM | actives 1.2% (n = 140,000);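 active = viability at or below a set limit, 4 SD under the median of all tested compounds, cut at about 3.7% in these data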;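 note: PTEN knockout HCT116 line with beta catenin targeted HCT116 as companion control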
Lmaj promast – reduces viability of Leishmania major promastigotes. inhibition, % at 10 µM. AID 1063. actives 9% (n = 200,000). resazurin fluorescence viability; in the data active = inhibition above about 50%;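 note: promastigotes grown with compound for 44 hours at 28 °C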
HCT116 bCat-KO – beta-catenin-lacking colon tumor cell growth suppression. HCT116 beta-catenin knockout viability, CellTiter-Glo, 60 h; active compounds read low. viability, % at 10 µM. actives 1.5% (n = 140,000). AID 818;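 active = viability at or under a set limit, the compound median less 4 SD, cut at about 6% in these data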
TNAP inh no acc – blocks human TNAP activity with no phosphate acceptor present; actives 0.26% (n = 200,000); purified TNAP, CDP-star luminescence, 30 min; inhibition, % at 20 µM;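 active = tissue-nonspecific alkaline phosphatase inhibition above about 50% at 20 µM in the single-dose screen, limit read from the data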
TNAP inh hi DEA – blocks human TNAP under high phosphate acceptor concentration | P05186 | actives 0.03% (n = 200,000) | purified TNAP, CDP-star luminescence, 1 M DEA | inhibition, % at 20 µM;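 active = over 50% inhibition of tissue-nonspecific alkaline phosphatase at 20 µM in the single-dose screen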
Of the large screens only hits and unclear results are named; the others gave an inactive call. This is a sample that favours compounds with a hit; in the whole collection about 9.6% have one here.

Cc1ccccc1Nc1c(-c2ccncc2)nc2ccc(Cl)cn12	Lmaj promast 75 (no result: HCT116 PTEN-null, HCT116 bCat-KO)
Cc1cccc(N2CCN(C(=O)c3ccoc3C)CC2)c1C	none
O=C(/C(=C/c1ccc(Cl)cc1)c1nc2ccccc2[nH]1)c1cccs1	HCT116 PTEN-null 1.9, Lmaj promast 100.5, HCT116 bCat-KO 1.9
CC(=O)NN1C(=O)c2ccccc2NC1c1ccco1 (stereo unspecified)	none (no result: HCT116 PTEN-null, HCT116 bCat-KO)
Cc1ccccc1Oc1cc(-n2ncc(Cl)c(Cl)c2=O)ncn1	HCT116 PTEN-null 1.9, Lmaj promast 100, HCT116 bCat-KO 1.6
O=C(N/N=C1\CCCc2ccccc21)c1ccccc1Cl	Lmaj promast 88 (no result: HCT116 PTEN-null, HCT116 bCat-KO)
Cc1cccc(NC(=O)c2oc(=O)c3ccccc3c2-c2ccccc2)c1C	Lmaj promast 80
COC(=O)c1cc(OC)c(OC)cc1NC(=O)c1ccccc1C	none (no result: HCT116 PTEN-null, HCT116 bCat-KO)
O=C(/C=C/c1ccccc1)N1c2ccccc2Sc2ccc(C(F)(F)F)cc21	Lmaj promast 97
COCCn1c(C)cc(C(=O)CSc2nc3ccccc3c(=O)n2Cc2ccco2)c1C	Lmaj promast 78
COc1ccc(-n2cccc2/C=C/[N+](=O)[O-])cc1	HCT116 PTEN-null 2.8, Lmaj promast 100, HCT116 bCat-KO 2.2
C#CCNC(=O)C1=C[C@@H](C2CCCCC2)[C@H](CCCO)[C@@H](OCC)O1	none (no result: HCT116 PTEN-null, HCT116 bCat-KO)
CCC1Oc2ccc(C)cc2N(CC(=O)N(Cc2ccc(C)o2)C2CC(C)(C)NC(C)(C)C2)C1=O (stereo unspecified)	none
COc1ccc(C2C(C#N)=C(N)N(Nc3ccccc3)C3=C2C(=O)CC(C)(C)C3)cc1C (stereo unspecified)	Lmaj promast 86
COc1ccc(N2CCN(CC(O)COc3ccc4c(c3)CCC4)CC2)cc1 (stereo unspecified)	Lmaj promast 92.0
Cc1ccc2nc(N(CCCN(C)C)C(=O)c3cc4ccccc4oc3=O)sc2c1	Lmaj promast 67
COc1cccc(CNCCO)c1OCc1ccc(Cl)cc1	none (no result: HCT116 PTEN-null, HCT116 bCat-KO)
CN1CCN(S(=O)(=O)c2cnccc2N2CCN(c3cccc(Cl)c3)CC2)CC1	none
O=C(c1ccc(Cn2c(=S)[nH]c3ccc(N4CCOCC4)cc3c2=O)cc1)N1CCN(c2ccc(F)cc2)CC1	Lmaj promast 96 (no result: HCT116 PTEN-null, HCT116 bCat-KO)
COc1ccc(CNC(=O)Cn2nc(-c3ccc4c(c3)OCCO4)ccc2=O)cc1	none
COc1ccc(CCCC(=O)Nc2ccc(F)cc2)cc1	none
CN(C(=O)COC(=O)/C=C/c1ccc(S(=O)(=O)N2CCc3ccccc32)cc1)C1CCS(=O)(=O)C1 (stereo unspecified)	none (no result: HCT116 PTEN-null, HCT116 bCat-KO)
Cc1ccc(N=C2NC(=O)/C(=C/c3cn(C)c4ccccc34)S2)cc1C	none
Cc1nn(-c2ccccc2)c(N)c1C(O)(CC(=O)C(F)(F)F)C(F)(F)F (stereo unspecified)	none
COc1ccc(C2C(C#N)=C(N)N(c3cccnc3)C3=C2C(=O)CC(C)(C)C3)cc1OC (stereo unspecified)	none
CC(C)CNC(=O)c1ccccc1NC(=O)/C=C/c1cccc([N+](=O)[O-])c1	Lmaj promast 53
Oc1ccc(N2CCN(c3ncnc4sc(-c5ccccc5)cc34)CC2)cc1	Lmaj promast 62 (no result: HCT116 PTEN-null, HCT116 bCat-KO)
CCC1Oc2ccc(C)cc2N(CC(=O)N(Cc2cccnc2)Cc2ccc(C)o2)C1=O (stereo unspecified)	Lmaj promast 100.3
CCc1ccc(S(=O)(=O)c2ccc(-n3nc(C)cc3N)cc2)cc1	none (no result: HCT116 PTEN-null, HCT116 bCat-KO)
CC(C)CCOc1ccc(Cl)cc1CN1CCOCC1	Lmaj promast 89.4
CC(=O)Nc1cccc(C(=O)N/N=C/c2ccccc2F)c1	Lmaj promast 83.0
COc1ccc(C)cc1NCC(=O)Nc1ccc(C(C)(C)C)cc1	none
CC1CCN(CCCn2c(SCC(=O)Nc3ccccc3Cl)nc3ccccc3c2=O)CC1	Lmaj promast 65 (no result: HCT116 PTEN-null, HCT116 bCat-KO)
O=P(OC1CCCCC1)(OC1CCCCC1)C(O)c1c(Cl)cccc1Cl (stereo unspecified)	Lmaj promast 53
COc1cc2nc(CN3CCN(S(=O)(=O)c4ccc(Cl)cc4)CC3)[nH]c(=O)c2cc1OC	none (no result: HCT116 PTEN-null, HCT116 bCat-KO)
CC(C)CN1CN(Cc2ccco2)CNC1=S	none
Fc1ccccc1COc1ccccc1/C=N/Nc1nc(N2CCCC2)nc(N2CCCC2)n1	Lmaj promast 50
CCCN1C(=O)/C(=C2\SC(N3CCCCC3)=NC2=O)c2ccccc21	Lmaj promast 64
CCOc1cc2[nH]c(=S)n(CCN3CCCCC3CC)c(=O)c2cc1OCC (stereo unspecified)	none
OCC1(CC2CCCCO2)CCN(C/C=C/c2ccccc2)CC1 (stereo unspecified)	Lmaj promast 89 (no result: HCT116 PTEN-null, HCT116 bCat-KO)
O=C(COC(=O)c1cc(=O)[nH]c(=O)[nH]1)NCc1ccccc1	none
CCCS(=O)(=O)c1nnnn1-c1cccc(OC)c1	HCT116 PTEN-null 1.3, Lmaj promast 100, HCT116 bCat-KO 1.4
O=C(N/N=C/c1cc([N+](=O)[O-])ccc1O)c1ccc2c(c1)OCCO2	Lmaj promast 98
O=C(NNS(=O)(=O)c1cccc(Cl)c1)c1cc(-c2ccc(F)cc2)nc2ccccc12	none (no result: HCT116 PTEN-null, HCT116 bCat-KO)
CC(=O)c1cccc(NC(=O)COC(=O)COc2c(Cl)cc(Cl)c3ccc(C)nc23)c1	none
COc1ccc(C(=O)N2CCN(Cc3ccc4c(c3)OCO4)CC2)cc1[N+](=O)[O-]	none (no result: HCT116 PTEN-null, HCT116 bCat-KO)
COc1ccccc1N1CCN(C(=O)c2ccc3[nH]c4c(c3c2)CCCC4)CC1	none
Cc1ccc(NS(=O)(=O)c2ccc(Br)s2)nc1	none (no result: HCT116 PTEN-null, HCT116 bCat-KO)
Cc1cc(Oc2ccc3ccccc3c2)nc(SCC(=O)c2ccccc2)n1	Lmaj promast 93
O=C1c2cccc3cccc(c23)C(=O)N1CC1CCN(CC(O)COCc2ccc3c(c2)OCO3)CC1 (stereo unspecified)	Lmaj promast 90
CCOc1ccc(NC(=O)COC(=O)CCS(=O)(=O)c2ccc(C)cc2)cc1	none (no result: HCT116 PTEN-null, HCT116 bCat-KO)
O=C(Nc1cccc(C(F)(F)F)c1)C1CCCN1S(=O)(=O)c1cccc2cccnc12 (stereo unspecified)	Lmaj promast 84
CCOC(=O)c1c(NC(=S)NC(=O)c2cnn(CC)c2)sc2c1CCC(C)C2 (stereo unspecified)	none
O=P(OC1CCCCC1)(OC1CCCCC1)C(O)c1ccc(Cl)cc1Cl (stereo unspecified)	Lmaj promast 52
Fc1ccc(Cn2nnnc2CN2CCN(C3CCCC3)CC2)cc1	Lmaj promast 94
COc1cc([N+](=O)[O-])ccc1NC(=S)NC(=O)CC(C)(C)C	none (no result: HCT116 PTEN-null, HCT116 bCat-KO)
CCOC(=O)c1c(CSC(=N)N)n(-c2ccc(Br)cc2)c2cc(Br)c(OC(C)=O)cc12	HCT116 PTEN-null 1.6, Lmaj promast 87.6, HCT116 bCat-KO 1.3
Cc1cc(C)c(NC(=O)/C(=C/c2ccco2)c2ccccc2)c(C)c1	Lmaj promast 59
Cc1oc(-c2cccc(Cl)c2)nc1CN1CCC(C(=O)NCc2ccco2)CC1	none
O=C(NNS(=O)(=O)c1ccc(C(=O)NC2CCCC2)cc1)c1ccncc1	none (no result: HCT116 PTEN-null, HCT116 bCat-KO)
Oc1ccc(N=Cc2ccc(O)c(O)c2)cc1	Lmaj promast 100
Cc1ccc(NC(=O)CN(C)C(=O)CSc2nc3ccccc3c(=O)n2Cc2ccco2)cc1	Lmaj promast 87

Bioassay records deposited in PubChem BioAssay by several laboratories.
